Source: PubChem (Broad Institute)
XiGFP reactiv: activators of X-chromosome reactivation in mouse fibroblasts; 360,000 tested, 0.055% active; activation, % at 7.58 µM; XiGFP mouse fibroblasts, % GFP-positive cells imaging, 3 d; cells co-treated with 5-aza-dC sensitizer; scaled so ellipticine positive control = 100%;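 active = mean normalized replicate activation at least 10% and every replicate at or above 10%; inconclusive = only one of the two criteria met; inactive = mean below 10% and not all replicates reach 10%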
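Schedule: 3 d treatment, 15 min room-temperature fixation; system: 68-5-11 XiGFP fibroblast line; buffer or medium: DMEM plus 5-aza-dC sensitizer; control set: ellipticine 6 µM positive control; compound: one concentration, pinned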
E-sel inducer: E-selectin induction on HUVECs | HUVEC E-selectin immunofluorescence imaging; normalized: neutral wells 0, TNF-alpha wells 100 | P16581 | AID 686992 | activation, % at 7.58 µM | 260,000 tested, 0.37% active;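 active = mean E-selectin-positive cell signal at least 10% of the positive control, reached in at least 60% of replicates, without over 20% cell loss; inconclusive = no rule given, readout overlaps actives, possibly toxicity-flagged; inactive = the rest, including those meeting only one limit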
Target sequence (P16581 whole entry, looked up): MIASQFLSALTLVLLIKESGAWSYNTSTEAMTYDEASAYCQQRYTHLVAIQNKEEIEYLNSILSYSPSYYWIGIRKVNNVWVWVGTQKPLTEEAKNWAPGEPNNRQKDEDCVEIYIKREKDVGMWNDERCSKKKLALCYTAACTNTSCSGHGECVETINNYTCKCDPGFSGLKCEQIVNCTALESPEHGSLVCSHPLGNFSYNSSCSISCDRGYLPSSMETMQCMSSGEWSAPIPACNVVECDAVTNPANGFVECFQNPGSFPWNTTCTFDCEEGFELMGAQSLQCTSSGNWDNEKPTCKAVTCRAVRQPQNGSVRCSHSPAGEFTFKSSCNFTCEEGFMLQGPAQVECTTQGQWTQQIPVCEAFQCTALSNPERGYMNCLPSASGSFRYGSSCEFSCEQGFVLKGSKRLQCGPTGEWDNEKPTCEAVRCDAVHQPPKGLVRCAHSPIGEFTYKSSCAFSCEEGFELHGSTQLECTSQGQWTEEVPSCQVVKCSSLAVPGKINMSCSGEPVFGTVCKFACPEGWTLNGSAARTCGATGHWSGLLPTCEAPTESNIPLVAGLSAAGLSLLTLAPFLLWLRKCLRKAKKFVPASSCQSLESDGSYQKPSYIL
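material = human umbilical vein endothelial cells (HUVEC), E-selectin induction | quantity = 3,000 cells/well | medium = EGM-2 growth medium on 0.1% gelatin-coated wells | technique = immunofluorescence imaging | read-out basis = % PE-positive cells | control set = TNF-alpha positive control, DMSO neutral control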
DENV2 CPE rescue: DENV2-induced cell death inhibition | DENV2-infected cells, cytopathic effect rescue, plate reader | CPE inhibition, % at 9.99 µM | 350,000 tested, 1.7% active | AID 651640; in the data active = CPE inhibition above about 20%, passing the limit was not always enough; inconclusive = no clear call, values can overlap the other calls; tested in BHK-21 cells
S100A4 MyoIIA: inhibitors of human S100A4 binding to myosin IIA peptide | P26447 | S100A4/TAMRA-MyoIIA peptide fluorescence polarization | inhibition, % at 10.7 µM | 360,000 tested, 0.14% active;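 active = mean inhibition of at least 70% across replicates, with every replicate also reaching that level; inconclusive = mean inhibition reaches 70% but some replicates fall short; inactive = mean inhibition below 70%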
Target sequence (P26447 whole entry, looked up): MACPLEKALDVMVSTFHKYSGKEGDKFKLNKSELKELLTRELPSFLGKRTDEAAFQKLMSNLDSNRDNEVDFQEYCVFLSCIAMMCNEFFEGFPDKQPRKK
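Test system – S100A4 monomer (human) · Compound – single-point compound testing · Schedule – 5 min incubation before reading · Probe or stimulus – TAMRA-labelled myosin IIA heavy-chain peptide probe, 5 nM · Benchmarks – neutral control DMSO, positive control TFP · Medium – Calcium-containing HEPES buffer, pH 7.2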
Of the large screens only hits and unclear results are named; the others gave an inactive call; ! = not confirmed by another sample. Only some compounds are listed: those with a hit (about 2% of all), similar ones and a draw of the others.

COc1ccc(-c2cn(CC[C@@H]3CC[C@@H](NC(=O)Cc4ccccn4)[C@H](CO)O3)nn2)cc1	none
O=C(N/N=C/c1ccc(N2CCOCC2)cc1)c1ccncc1	DENV2 CPE rescue 72.3 (no result: E-sel inducer)
O=C(c1ccc2c(c1)OCO2)N1CC(=O)N2[C@H](CO)[C@H](c3ccc(-c4ccccc4)cc3)[C@@H]2C1	DENV2 CPE rescue 49.3
C[N+](C)(C)CCN(Cc1ccc(Cl)cc1)c1ccccn1	none (no result: XiGFP reactiv, DENV2 CPE rescue, S100A4 MyoIIA)
COCC#Cc1ccc([C@H]2[C@H](CO)N3CCCCN(S(=O)(=O)c4ccc(OC)cc4)C[C@@H]23)cc1	DENV2 CPE rescue 62
O=C(CSc1ccncc1)Nc1ccc2ccccc2c1	none
Cc1c(NC(=O)C(C)OC(=O)c2nc(Cl)ccc2Cl)c(=O)n(-c2ccccc2)n1C (stereo not drawn)	none
C[C@H](CO)N1C[C@H](C)[C@@H](CN(C)C(=O)c2ccccn2)Oc2ncc(-c3ccccc3F)cc2C1=O	DENV2 CPE rescue 20.8
C[C@H]1CN([C@@H](C)CO)C(=O)CCCn2cc(nn2)CO[C@H]1CN(C)Cc1ccc(C(=O)O)cc1	DENV2 CPE rescue 25.2
C/C(=N\NC(=O)c1ccccc1O)c1ccc(NC(=O)c2ccccc2)cc1	DENV2 CPE rescue 116.5
Cc1c(C(=O)OC(C)C)sc(NC(=O)C2CCCO2)c1C(=O)OC(C)C (stereo not drawn)	none (no result: XiGFP reactiv, E-sel inducer)
CC[C@H](C)C(=O)O[C@H]1C[C@@H](C)C=C2C=C[C@H](C)[C@H](CC[C@@H]3C[C@@H](O)CC(=O)O3)[C@H]21	DENV2 CPE rescue 35.6!
C[C@@H]1CN([C@@H](C)CO)C(=O)c2cc(NC(=O)CCCN(C)C)ccc2O[C@@H](C)CCCCO[C@H]1CN(C)C(=O)Cc1ccccc1	none
COc1cc(S(=O)(=O)NCc2ccncc2)c(OC)cc1Br	DENV2 CPE rescue 27.7
Cn1cnnc1SCC(=O)c1cc2ccccc2o1	none (no result: E-sel inducer)
CCCN1CCC(=O)N([C@H](CSc2ccc(Br)cc2)Cc2ccccc2)CC1	none
COCCCNc1oc(-c2ccccc2F)nc1C#N	DENV2 CPE rescue 25
O=C(CN1CCN(C(=O)C2CCC2)CC1)Nc1ccc(F)cc1	DENV2 CPE rescue 32.1 (no result: E-sel inducer)
CC1(Cc2cccc(F)c2)C(=O)Nc2ccc(-c3cccnc3)cc21 (stereo not drawn)	DENV2 CPE rescue 54
CS(=O)(=O)N1C[C@@H]2N[C@H](C1)[C@@H]2c1ccc(-c2ccccc2)cc1	DENV2 CPE rescue 100 (no result: S100A4 MyoIIA)
COc1ccc2c3c([nH]c2c1)[C@H](CO)N(C(=O)C1CC1)CC31CN(Cc2cccc(F)c2)C1	none
CC(C)c1cn([C@H]2C[C@@H]3O[C@@H](CO)CC[C@@H]3O[C@@H]2CCc2ccc(-c3ccccc3)cc2)nn1	none (no result: XiGFP reactiv, E-sel inducer)
C[C@@H]1CCCCO[C@@H](CN(C)Cc2ccncc2)[C@H](C)CN([C@@H](C)CO)C(=O)c2cc(NS(=O)(=O)c3ccc(Cl)cc3)ccc2O1	DENV2 CPE rescue 60.1
NC(c1csc(Nc2cc(Oc3ccccc3)ncn2)n1)C1CCCCC1 (stereo not drawn)	none
c1ccc2nc(-c3ccc(-n4ccnc4)cc3)ccc2c1	none
CCCNC(=O)N[C@H]1C=C[C@H](CC(=O)N2CCN(C)CC2)O[C@@H]1CO	DENV2 CPE rescue 24.5
Cn1cnc(S(=O)(=O)N[C@@H]2C=C[C@H](CC(=O)N3CCN(c4ccccc4)CC3)O[C@@H]2CO)c1	DENV2 CPE rescue 93.9
O=C(NCC(F)(F)F)c1nn(Cc2ccccc2)c(=O)c2ccccc12	none
CC(C)C[C@@H](CO)N1CCN(Cc2cccc(C#N)c2)CCC1=O	DENV2 CPE rescue 20.5
CCOC(=O)C1=C(COC(=O)Cc2ccccc2[N+](=O)[O-])NC(=O)NC1C (stereo not drawn)	DENV2 CPE rescue 38
CN(C(=O)CN1CCN(c2cnn(-c3ccccc3)c(=O)c2Cl)CC1)C1CCS(=O)(=O)C1 (stereo not drawn)	none (no result: E-sel inducer)
COc1ccc(NC(=O)C2CCCN2S(=O)(=O)c2ccc3c(c2)CCC(=O)N3)c(OC)c1 (stereo not drawn)	DENV2 CPE rescue 37 (no result: E-sel inducer)
CN(C)CC(=O)Nc1ccc2c(c1)[C@H]1C[C@H](CC(=O)NC3CCCCC3)O[C@@H](CO)[C@H]1O2	DENV2 CPE rescue 86
Cc1oc2c(c(C)cc3oc(=O)c(CC(=O)NCCC(=O)O)c(C)c32)c1C	none
CCO[C@H]1OC(C(=O)N2CCOCC2)=C[C@@H](c2cn(C(C)=O)c3ccccc23)[C@@H]1CCCO	DENV2 CPE rescue 27.5!
CCC(=O)N1C[C@H](O)COC[C@H]2O[C@@H](CC(=O)NCc3ccc(Oc4ccccc4)cc3)CC[C@@H]21	DENV2 CPE rescue 92
c1ccc(-n2nnnc2-c2cccc3ccccc23)cc1	none
C[C@H]1CN([C@@H](C)CO)S(=O)(=O)c2ccc(Br)cc2O[C@@H]1CN(C)S(=O)(=O)c1ccccc1F	DENV2 CPE rescue 36!
O=C(/C=C/c1ccccc1)NC1CC2CCC1C2 (stereo not drawn)	none (no result: E-sel inducer, DENV2 CPE rescue, S100A4 MyoIIA)
C[C@H](CO)N1C[C@H](C)[C@@H](CN(C)Cc2ccc(Cl)c(Cl)c2)Oc2c(NC(=O)CCC(F)(F)F)cccc2C1=O	DENV2 CPE rescue 22.4
COCC#Cc1ccc([C@H]2[C@@H](CO)N3CCCCN(S(=O)(=O)c4ccccc4F)C[C@H]23)cc1	none
COc1cccc(CNC(=O)C[C@H]2C=C[C@H](NC(=O)C3CCOCC3)[C@@H](CO)O2)c1	DENV2 CPE rescue 21
CCc1nc(SCc2ccccc2C)n[nH]1	DENV2 CPE rescue 32 (no result: E-sel inducer)
Cc1c(C(=O)N2CCCC2)oc2c1-c1nn(CC(=O)NCCCN3CCCCC3C)cc1CC2 (stereo not drawn)	DENV2 CPE rescue inconclusive (no result: E-sel inducer)
Cc1ncc([N+](=O)[O-])n1CC(=O)Nc1ccc(F)c(F)c1	DENV2 CPE rescue 35
CC(=O)N(C)C[C@H]1Oc2cc(-c3ccccc3)ccc2S(=O)(=O)N([C@@H](C)CO)C[C@@H]1C	DENV2 CPE rescue 33
O=C(NCCN1CCC(n2c(=O)[nH]c3ccccc32)CC1)c1cccnc1	none
O=S(=O)(c1ccccc1)N1C[C@@H]2N[C@H](C1)C2c1ccc(-c2ccccc2)cc1 (stereo partly drawn)	none
C[C@@H](NC(=O)[C@H]1[C@H](CO)[C@H]2Cn3c(ccc(-c4ccncc4)c3=O)[C@@H]1N2C)c1ccccc1	none
COc1ccc(-c2cn(CC[C@@H]3CC[C@H](NC(=O)Cc4ccccn4)[C@@H](CO)O3)nn2)cc1	DENV2 CPE rescue 22!
Cc1cccc(-c2ccc([C@H]3[C@H]4CN(S(=O)(=O)c5cccc(C)c5)CCCCN4[C@H]3CO)cc2)c1	DENV2 CPE rescue 29
C[C@@H]1CN([C@@H](C)CO)C(=O)Cc2cc(NC(=O)Cc3ccccc3)ccc2O[C@@H]1CN(C)Cc1ccc(Cl)c(Cl)c1	DENV2 CPE rescue 66
CCCc1cc(=O)oc2cc(C)cc(OC(C)C(=O)NCCCN3CCOCC3)c12 (stereo not drawn)	none
